The list is not random: actives were taken first. Their share in the collection is about 3.7%.
B2AR ag: activates human beta-2 adrenergic receptor causing internalization; P07550; Am2.2-beta2AR cells, FAP receptor internalization, flow cytometry; response, % (test concentration not listed); actives 0.43% (n = 340,000); AID 504454;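 active = response above a set limit, near 3 SD of response in nonfluorescent compounds, cut at about 42% in these data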
Dynein cargo inh: dynein cargo transport inhibition. actives 0.47% (n = 220,000). 3617.4 mouse cells, GR-EGFP nuclear translocation imaging; test concentration mostly 20 µM; stimulated with dexamethasone, 1 µM; active compounds read low. z-score, hits read low. AID 1381;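 active = plate z-score of nuclear minus cytoplasmic receptor signal below a set negative limit, without overly bright fluorescence or cell loss, cut at about -3.5 in these data, passing the limit was not always enough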;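 also: z-score of nuclear minus cytoplasmic ring GR-EGFP intensity difference per well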
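Buffer or medium – tet-free medium with charcoal-stripped serum · Signal – automated 10x imaging of fixed Hoechst-stained cells · Also added – dexamethasone agonist, 1.0 µM final, for 30 min · Incubation – induction 48 h, compound 1 h, agonist 30 min · Read-out – GR-EGFP nuclear translocation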
XBP1 UPR activ: activators of adaptive arm of unfolded protein response (XBP1). CHO-XBP1 luciferase reporter, IRE1-XBP1 UPR activation, luminescence; percent of tunicamycin response, DMSO as zero. activation, % at 20 µM. actives 0.33% (n = 330,000);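 active = versus positive control, 20 µM dose yields 30% or more activation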;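 also: 100% = tunicamycin at 10 µg/mL and 0% = DMSO only wells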
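assay system = CHO-XBP1 luciferase reporter cells | amount = 1000 cells/well | buffer or medium = F12 plus 10% FBS | compound dosing = single point, 20 µM final compound, 1% DMSO | incubation = 16-18 h cell attachment at 37 °C, then 6 h compound exposure | detection = Steady-Glo luminescence read | controls = tunicamycin 10 µg/mL and vehicle-only wells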
CHOP UPR activ: activators of apoptotic arm of unfolded protein response (CHOP). CHO-CHOP luciferase reporter, UPR activation, luminescence; percent of tunicamycin response over DMSO baseline. activation, % at 10 µM. actives 0.34% (n = 330,000);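 active = at 10 µM dose, activation of 40% or more, normalized to positive control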;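 also: 100% = tunicamycin at 10 µg/mL and 0% = DMSO alone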
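Evaluation: % reporter activation, DMSO baseline versus tunicamycin full activation; System: CHO-CHOP luciferase reporter cell line; Input: 500 cells/well; Incubation: 6 h compound treatment, 37 °C; Measured by: Steady-Glo luciferase luminescence; Dosing: one dose, 10 µM in 0.5% DMSO; Buffer or medium: F12 medium, 10% FBS; Benchmarks: positive tunicamycin 10 µg/mL, negative DMSO alone.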
MDM2 E3 inh: inhibitors of human Mdm2 E3 ubiquitin ligase. Q00987. cell-based MDM2 ubiquitination luciferase reporter, 2 h; 0 = plate control, 100 = twice control, blank-subtracted. signal enhancement, % at 5 µM. actives 0.11% (n = 210,000). AID 1230;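 active = signal enhancement of 30% or more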;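 also: luminescence tracks abundance of the self-degrading MDM2-luciferase fusion protein; higher signal means inhibition of MDM2 E3 ligase activity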
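test system = mammalian cells stably expressing self-ubiquitinating, self-degrading MDM2 E3–luciferase fusion | quantity = 2000 cells/well | incubation = cell settling 4 h, compound treatment 2 h, both 37 °C | signal = luminescence with SteadyLite reagent, 15 min at room temperature | evaluation = % enhancement relative to plate controls after blank subtraction | benchmarks = plate controls and plate blanks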
Mdm2 MdmX PPI: inhibitors of human Mdm2/MdmX interaction. AID 485346. inhibition, % at 8 µM. O15151+Q00987. actives 3% (n = 330,000). SaOS-2 split-luciferase Mdm2/MdmX complementation, luminescence;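 active = inhibition of at least 50% at 8 µM in the primary screen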
Target sequence (O15151 whole entry, looked up): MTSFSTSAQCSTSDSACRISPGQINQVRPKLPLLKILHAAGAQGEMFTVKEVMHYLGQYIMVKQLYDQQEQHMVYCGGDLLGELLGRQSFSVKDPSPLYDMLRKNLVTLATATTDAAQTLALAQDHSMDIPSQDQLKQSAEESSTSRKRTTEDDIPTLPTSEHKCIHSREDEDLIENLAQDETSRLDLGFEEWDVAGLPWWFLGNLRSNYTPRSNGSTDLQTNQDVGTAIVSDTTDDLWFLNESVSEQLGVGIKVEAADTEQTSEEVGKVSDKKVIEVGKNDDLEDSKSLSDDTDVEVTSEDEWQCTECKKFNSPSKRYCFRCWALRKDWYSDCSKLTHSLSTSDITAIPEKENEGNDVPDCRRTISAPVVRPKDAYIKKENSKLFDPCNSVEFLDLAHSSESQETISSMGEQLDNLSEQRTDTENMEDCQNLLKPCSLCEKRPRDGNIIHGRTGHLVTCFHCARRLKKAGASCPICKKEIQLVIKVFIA
Target sequence (Q00987 whole entry, looked up): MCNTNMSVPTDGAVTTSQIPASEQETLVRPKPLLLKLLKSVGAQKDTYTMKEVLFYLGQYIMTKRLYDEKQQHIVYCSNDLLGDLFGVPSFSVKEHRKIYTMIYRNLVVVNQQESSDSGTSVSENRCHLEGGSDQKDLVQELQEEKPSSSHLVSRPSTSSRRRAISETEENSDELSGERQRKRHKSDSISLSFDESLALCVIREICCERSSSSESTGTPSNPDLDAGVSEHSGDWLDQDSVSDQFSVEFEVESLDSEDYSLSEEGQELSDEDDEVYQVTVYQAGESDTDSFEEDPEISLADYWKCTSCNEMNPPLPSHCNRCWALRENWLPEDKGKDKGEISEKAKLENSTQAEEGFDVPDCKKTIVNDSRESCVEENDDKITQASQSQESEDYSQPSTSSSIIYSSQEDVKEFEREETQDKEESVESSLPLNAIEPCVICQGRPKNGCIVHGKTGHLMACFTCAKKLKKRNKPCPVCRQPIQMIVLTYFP
Beta2AR ag CP1: agonists of human beta-2 adrenergic receptor; shares compounds with B2AR ag; Am2.2-beta2AR cells, FAP surface receptor, flow cytometry; active compounds read low; percent response (surface receptor), % at 10 µM; actives 25% (n = 1,100);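 active = surface receptor percent response at or below 58%, roughly 3 SD from nonfluorescent compounds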
B2AR FAP counter: counter-screen for beta-2AR agonists: fluorescence in Am2.2 cells; shares compounds with B2AR ag; 1,100 tested, under 10 active; calls only at 10 µM; FAP fluorogen flow cytometry, fluorescence counterscreen; active compounds read low; AID 588765;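 active = percent response below a set limit in fluorescence channel 1 and below 50% in channel 8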
The depositor's hits bear a star; i = inactive; x = no result given; ! = not confirmed by another sample.

SMILES	B2AR ag	Dynein cargo inh	XBP1 UPR activ	CHOP UPR activ	MDM2 E3 inh	Mdm2 MdmX PPI	Beta2AR ag CP1	B2AR FAP counter
CCN(CC)CCN(C(=O)CCS(=O)(=O)c1ccccc1)c1nc2cc(C)cc(C)c2s1	10	x	-1	2	x	8	x	x
CC(C)(C)C(=O)Nc1nnc(SCC(=O)NC2CCCCC2)s1	3	x	2	-2	x	-1	x	x
Cc1onc(-c2ccccc2)c1C(=O)Nc1cc(C(F)(F)F)ccc1N1CCOCC1	-4	-0.13	12	3	-5	29	x	x
COc1ccc(S(=O)(=O)N(C)CC(=O)N2CCN(c3ccccc3)CC2)cc1	-15	x	-1	1	x	6	124	i
Cc1c[n+]([O-])cc(C)c1[N+](=O)[O-]	0	x	x	x	x	x	x	x
O=C(NC1CC1)c1sc2cc(Cl)ccc2c1Cl	-2	x	0	1	x	-43	x	x
O=C(Cn1cc(C(F)(F)F)cc(Cl)c1=O)NCCc1ccc(Cl)cc1Cl	55*	-0.58	-3	-1	x	16	87	i
O=C(CC1S/C(=N/N=C2CCCCCC2)NC1=O)Nc1ccc(Br)cc1F (stereo unspecified)	-4	x	-2	-3	x	-6	x	x
FC(F)Sc1ccc(NC(=S)NCc2ccccc2)cc1	1	-0.063	-2	1	1	-18	x	x
COc1ccccc1N1CCN(C(=O)CN(C)S(=O)(=O)c2ccc(C)cc2)CC1	x	x	x	x	x	x	47*	i
COc1ccc(S(=O)(=O)N(C)CC(=O)N2CCN(c3ccc(F)cc3)CC2)cc1OC	2	0.54	1	-1	-3	19	5.1*!	i
Cc1cc(CN(C)Cc2cn(C)nc2-c2ccc(Oc3ccccc3)cc2)on1	-3	-1.4	-3	0	-14	10	x	x
CCn1nc(NS(=O)(=O)c2ccc(C)cc2)c2cc3ccccc3nc21	8	x	-1	0	x	8	120	i
O=C(O)c1ccc(-n2ccnc2)c([N+](=O)[O-])c1	0	-0.36	1	0	5	5	x	x
Cc1cc2cc(CCNC(=O)CCc3ccccc3)c(=O)[nH]c2cc1C	-5	x	-2	1	x	-12	x	x
Cc1nn(-c2cccc(C(F)(F)F)c2)c(Cl)c1/C=N/Nc1cccc(C(=O)O)c1	11	-0.21	x	x	-2	x	x	x
CC1CC(C)CN(S(=O)(=O)c2ccc(C(=O)NCCCn3ccnc3)cc2)C1 (stereo unspecified)	55*	0.66	0	0	3	0	106	i
Cc1cc(C)n2nc(C(=O)Nc3ccc(S(=O)(=O)N4CCCC4)cc3)nc2n1	46*	-0.12	-2	-2	x	0	98	i
CCc1ccccc1N(C)S(=O)(=O)c1ccc2[nH]cc(C(=O)O)c(=O)c2c1	76*	0.16	-3	-1	-7	-1	84	i
CCN(CC1CCCO1)C(=O)CCc1nnc(CCc2ccccc2OC)o1 (stereo unspecified)	1	x	0	1	x	-8	x	x
COCCn1c(=S)[nH]c2cc(C(=O)NCCc3ccccc3)ccc2c1=O	4	x	-2	2	x	12	x	x
Cc1nc2ccc(Cl)cc2c(-c2ccccc2Cl)c1CC(=O)O	46*	0.46	-1	3	-12	10	93	i
CC(=O)Nc1ccc(O)c(-c2nc3ccccc3s2)c1	-6	-0.49	0	4	-7	-29	x	x
Cc1cc(-c2ccc(C(C)C)c(S(=O)(=O)N3CCN(c4ccccc4)CC3)c2)on1	-7	x	2	0	x	49	x	x
CN(C)c1ccc(C=c2c3ccccc3n3c2c2ccccc2[n+]3C)cc1	50*	x	x	x	x	x	91	i
SMILES	B2AR ag	Dynein cargo inh	XBP1 UPR activ	CHOP UPR activ	MDM2 E3 inh	Mdm2 MdmX PPI	Beta2AR ag CP1	B2AR FAP counter
COc1ccc(C(CCNCc2ccc(N(C)C)cc2)c2ccccc2)cc1 (stereo unspecified)	12	x	-9	0	x	36	104	i
O=C(Nc1ccc(F)cc1)c1cccc(N2C(=O)c3ccccc3C2=O)c1	-10	x	-3	-2	x	13	100	i
CN1CCN(CCc2nc3cc(NC(=O)COc4ccccc4)ccc3n2C)CC1	-17	1.7	1	0	-7	20	129	i
Cc1ccc2cc(C=O)c(N(C)C)nc2c1	6	1.6	0	0	-5	8	x	x
COc1ccc(C(=O)NCCn2ccc3ccccc32)cc1OC	45*	1.5	3	3	5	7	97	i
O=C(CCn1c(=O)[nH]c2ccsc2c1=O)NCc1ccc(F)cc1	-7	-0.7	2	2	3	-9	95	i
C[C@@H]1CN([C@@H](C)CO)C(=O)c2cc(NC(=O)CCC(F)(F)F)ccc2O[C@H]1CN(C)Cc1ccc(Cl)c(Cl)c1	-1	x	-3	0	x	47	x	x
Cc1cc(NC(=O)/C(C#N)=C/c2ccco2)n(-c2ccccc2)n1	-13	-0.57	1	-2	-12	10	x	x
O=c1cc(-c2ccccc2)oc2ccc(Cl)cc12	-7	x	x	x	x	x	x	x
CCOC(=O)c1nnn(CC(=O)Nc2cccc(Cl)c2C)c1C(=O)OCC	70*	-0.51	0	-1	-16	9	101	i
Cc1ccc(S(=O)(=O)N2CCCC2C(=O)NCCc2nc3ccccc3[nH]2)cc1 (stereo unspecified)	50*	-0.079	1	1	0	5	117	i
CCOC(=O)CS(=O)(=O)CC(=O)Nc1ccc([N+](=O)[O-])cc1OC	86*	1.3	-2	1	6	17	90	i
CCn1nnc(NC(=S)NC(=O)c2ccc(-c3cccc(Cl)c3)o2)n1	-4	0.2	7	1	-1	7	148	i
CCOC(=O)c1c(N)sc2c(OCC)c(Br)ccc12	-17	0.19	2	2	8	2	x	x

Screens from PubChem.
